Only a selection was taken, and hits are over-represented in it overall.
XBP1 UPR activ: activators of adaptive XBP1 UPR arm, primary screen, cell-based, CHO-XBP1 luciferase reporter, luminescence, uHTS. IRE1-XBP1 UPR activation; percent of tunicamycin response, DMSO as zero. activation, % at 20 µM. hit rate 0.33% among 330,000;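 active = versus positive control, 20 µM dose yields 30% or more activation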
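Assay system: CHO-XBP1 luciferase reporter cells; Schedule: 6 h treatment, 37 °C; Detection: glow luminescence from Steady-Glo reagent; Benchmarks: high control tunicamycin 10 µg/mL final, low control DMSO vehicle only.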
CHOP UPR activ: activators of apoptotic CHOP UPR arm, primary screen, cell-based, CHO-CHOP luciferase reporter, luminescence, uHTS. activation, % at 10 µM. hit rate 0.34% among 330,000. UPR activation; percent of tunicamycin response over DMSO baseline;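 active = at 10 µM dose, activation of 40% or more, normalized to positive control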
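System: CHO-CHOP luciferase reporter cell line; amount: 500 cells/well; buffer or medium: F12 medium containing 10% fetal bovine serum; incubation: 6 h compound exposure at 37 °C after overnight seeding; measured by: luciferase luminescence after 10 min with Steady-Glo reagent; evaluation: % reporter activation, DMSO baseline versus tunicamycin full activation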
FXN GAA850 act: FXN promoter activators, primary screen, cell-based, luciferase luminescence, HEK293 lucGAA850 | HEK293 lucGAA850 FXN promoter luciferase reporter, 24 h; percent of 10 µM SAHA response | activation, % at 6 µM | hit rate 0.56% among 360,000 | AID 540364, 2011;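 active = activation above the average of all compounds screened plus 3 SD, cutoff fixed separately per campaign, cut at about 7.5% in these data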
CHOP inh: inhibitors of CHOP promoter induction, primary screen, cell-based, unfolded protein response, luciferase reporter. hit rate 3.8% among 220,000. inhibition, % at 10 µM. AID 2732, 2010. CHO-K1 CHOP-promoter luciferase, tunicamycin-induced, 15-18 h;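 active = compounds that reduced the stress-induced luciferase reporter signal by more than about 70% of percent inhibition, limit read from the data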
GAA30 FXN cntr: GAA30 FXN promoter activators, confirmation, counter-screen for GAA850 frataxin promoter activator project, cell-based, luminescence, HEK293, lucGAA30, triplicate; shares compounds with FXN GAA850 act; AID 588350, 2011; HEK293 lucGAA30 FXN promoter luciferase, 24 h; DMSO = 0%, 5 µM ipriflavone = 100%; activation, % at 6 µM; hit rate 66% among 1,900;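 active = mean activation above the mean of solvent-only control wells plus 3 SD, cut at about 22% in these data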;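 note: counterscreen of GAA850 promoter hits where activity marks nonselective or luminescence artifacts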
GAA850 confirm: FXN GAA850 promoter activators in reporter cells, confirmation, cell-based, luminescence, HEK293 lucGAA850, triplicate; activation, % at 6 µM; shares compounds with FXN GAA850 act; AID 588351, 2011; HEK293 lucGAA850 FXN promoter luciferase reporter, 24 h; 100% = activation by SAHA; hit rate 86% among 1,900;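 active = mean activation above a set limit taken from the primary screen, cut at about 8% in these data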
Each line names hits and unclear results; the compound was inactive in the other large screens (follow-up assays come after a bar, where shown).

Cc1[nH]n(C(N)=S)c(=O)c1N=Nc1ccc([N+](=O)[O-])cc1Cl	none (no result: CHOP inh)
O=C(Nc1cnn(C23CC4CC(CC(C4)C2)C3)c1)c1cnn2cccnc12	FXN GAA850 act 10.2 | GAA30 FXN cntr 107.2 | GAA850 confirm 42.2
Cc1ccsc1C(=O)N1CCCCCC1(C)C(=O)NCC(C)C (configuration not stated)	none (no result: XBP1 UPR activ, CHOP UPR activ, CHOP inh)
Oc1ccc(/C=N/Nc2ccnc3cc(Cl)ccc23)c(O)c1	FXN GAA850 act 12, CHOP inh 90 | GAA30 FXN cntr 60 | GAA850 confirm 19
O=[N+]([O-])c1ccc(S(=O)(=O)c2cccc(C(F)(F)F)c2)nc1	FXN GAA850 act 14.0 (no result: CHOP inh) | GAA30 FXN cntr inactive | GAA850 confirm inactive
Oc1csc(Cc2nc(-c3ccc(Br)cc3)cs2)n1	FXN GAA850 act 7.6 | GAA30 FXN cntr 96.1 | GAA850 confirm 38.2
Fc1ccc(-c2csc3ncnc(Nc4ccc(N5CCOCC5)cc4)c23)cc1	FXN GAA850 act 11.6 | GAA30 FXN cntr inactive | GAA850 confirm 11.3
CC(C)(C)c1cc(C(=O)N/N=C/c2ccco2)n[nH]1	FXN GAA850 act 8.3 | GAA30 FXN cntr 72.7 | GAA850 confirm 28.6
CCOC(=O)c1c(CN2CCN(CCO)CC2)n(C)c2cc(Br)c(OC)cc12	FXN GAA850 act 8.2 | GAA30 FXN cntr 23 | GAA850 confirm 18
COc1ccc(-c2noc(CSc3nnc(Cc4ccccc4)n3-c3ccc(Cl)cc3)n2)cc1	none
N#Cc1sc2nc(N3CCCCC3)c3c(c2c1N)CCCC3	FXN GAA850 act 7.6 | GAA30 FXN cntr inactive | GAA850 confirm 17.3
Cc1nc(SCC(=O)Nc2cc(C)on2)c2c(=O)n(C)c(=O)n(C)c2n1	none
CC1(C(=O)Nc2cnc3ccccc3c2)CCN1Cc1ccc(OC(F)(F)F)cc1 (configuration not stated)	none (no result: XBP1 UPR activ, CHOP UPR activ, CHOP inh)
O=C(Nc1ccc2c(c1)OCO2)c1ccc(Br)s1	FXN GAA850 act 20 | GAA30 FXN cntr 108 | GAA850 confirm 38
COc1ccc(CCn2c(N)c(C(=O)NCc3ccco3)c3nc4ccccc4nc32)cc1	none
O=C(Nc1ccc(Cl)c(Cl)c1)C1=Cc2ccccc2OC1	FXN GAA850 act 9.1 | GAA30 FXN cntr 86 | GAA850 confirm 34
CC(C)c1ccc(NC(=O)c2cc(-c3cc(F)ccc3OCC3CCCO3)n[nH]2)cc1 (configuration not stated)	none (no result: XBP1 UPR activ, CHOP UPR activ, CHOP inh)
Cc1cc(NC(=O)C(C)SCC(=O)Nc2cc(C(F)(F)F)ccc2N2CCOCC2)no1 (configuration not stated)	FXN GAA850 act 8.8 (no result: CHOP inh) | GAA30 FXN cntr 26 | GAA850 confirm 13
CC1(C(=O)NS(=O)(=O)c2cccs2)CCN1C(=O)c1ccccc1 (configuration not stated)	none (no result: XBP1 UPR activ, CHOP UPR activ, CHOP inh)
Cc1ccc(S(=O)(=O)N2CCC(=O)N(CCOC(=O)Nc3cccc(Cl)c3)CC2)cc1	FXN GAA850 act 9.4 | GAA30 FXN cntr 41.9 | GAA850 confirm 18.6
COc1cc(/C=C2\C(=O)ON=C2c2ccccc2)cc(OC)c1OC	none
c1cnc(SCCOc2ccc3c(c2)CCC3)nc1	FXN GAA850 act 8.2 | GAA30 FXN cntr 101 | GAA850 confirm 38
Cc1noc(C)c1Cn1c(C)c(C(=O)NCc2ccc3c(c2)OCCO3)sc1=O	none (no result: XBP1 UPR activ, CHOP UPR activ, CHOP inh)
CCOc1ccccc1NC(=O)c1ccc2c(O)c(S(=O)(=O)c3ccccc3)c(=O)[nH]c2c1	none (no result: XBP1 UPR activ, CHOP UPR activ, CHOP inh)
Cc1c(C(=O)OCCOC(C)C)[nH]c2c1C(=O)CC(C)(C)C2	FXN GAA850 act 10.0 | GAA30 FXN cntr 35 | GAA850 confirm 13
COc1ccc(CCC(=O)O)c(C(CC(=O)O)C(=O)O)c1OS(=O)(=O)c1ccc(C)cc1 (configuration not stated)	none (no result: XBP1 UPR activ, CHOP UPR activ, CHOP inh)
O=c1c(Cl)c(N2CCCCC2)cnn1-c1nc2ccccc2[nH]1	none
Clc1ccc2oc(-c3ccccc3)cc(=NCCCN3CCOCC3)c2c1	FXN GAA850 act 9.4 (no result: XBP1 UPR activ, CHOP UPR activ) | GAA30 FXN cntr 51.4 | GAA850 confirm 21.7
Cc1nc(Nc2ccccc2Cl)sc1C(=O)Nc1ccccc1	FXN GAA850 act 16 | GAA30 FXN cntr 67 | GAA850 confirm 21
CCc1ccc(-c2cn(C3CCCCC3)c(=S)[nH]2)cc1	FXN GAA850 act 8.0 | GAA30 FXN cntr 58 | GAA850 confirm 24
O=C(O)CCCN1C(=O)C2C3CCC(C3)C2C1=O (configuration not stated)	none (no result: XBP1 UPR activ, CHOP UPR activ, CHOP inh)
CCCCN1CCCCC1(C)C(=O)NCc1cccc(OC)c1 (configuration not stated)	none (no result: XBP1 UPR activ, CHOP UPR activ, CHOP inh)
COc1ccc(N2CCN(C(=O)c3cc4c(s3)-c3ccccc3OC4)CC2)cc1	none (no result: CHOP inh)
COc1ccc(-n2c(SCC(=O)O)nc3sc4c(c3c2=O)CCCC4)cc1	FXN GAA850 act 8.3 (no result: CHOP inh) | GAA30 FXN cntr 21.9 | GAA850 confirm 15.1
CC[C@@]12C(=O)N(c3cccc(F)c3)C(=O)N1[C@H](c1ccc(Br)cc1)[C@@H]1C(=O)N(C(C)(C)C)C(=O)[C@@H]12	FXN GAA850 act 15 (no result: CHOP inh) | GAA30 FXN cntr 26 | GAA850 confirm 13
O=c1[nH]c2ccccc2c2cn(-c3ccccc3)nc12	FXN GAA850 act 8.8 (no result: CHOP inh) | GAA30 FXN cntr 112.4 | GAA850 confirm 45.6
C[C@H](O)[C@@H]1C(=O)N2CCc3ccc(N4CCN(C)CC4)cc3[C@@H]2C[C@@H]1N(C)C(=O)c1cccnc1	none (no result: XBP1 UPR activ, CHOP UPR activ, CHOP inh)
COc1ccc(OC)c(-c2cc(C3CCN(c4ncccc4[N+](=O)[O-])CC3)[nH]n2)c1	none
CC1(C(=O)Nc2nccs2)CCN1C(=O)CC(c1ccccc1)c1ccccc1 (configuration not stated)	none (no result: XBP1 UPR activ, CHOP UPR activ, CHOP inh)
OC(Cc1ccccc1)c1ncc(-c2ccc3ccccc3c2)[nH]1 (configuration not stated)	none (no result: XBP1 UPR activ, CHOP UPR activ, CHOP inh)
COC(=O)c1ccc(CSC(=N)N)o1	FXN GAA850 act 8.5 | GAA30 FXN cntr 31.2 | GAA850 confirm 12.6
Cc1ccsc1/C=N\NC(=O)c1cc(C(C)(C)C)[nH]n1	none
COc1ccc(N2C(=O)NC(NC(=O)C(C)(C)C)(C(F)(F)F)C2=O)cc1 (configuration not stated)	FXN GAA850 act 9.2 (no result: CHOP inh) | GAA30 FXN cntr inactive | GAA850 confirm 8.2
CCOc1ccc(OCc2cccc(C(=O)N3CCCCCC3)c2)cc1	FXN GAA850 act 7.8 | GAA30 FXN cntr 104.9 | GAA850 confirm 34.9
Cc1[nH]c2ccccc2c1SCc1ccccc1	FXN GAA850 act 15, CHOP inh 83 | GAA30 FXN cntr inactive | GAA850 confirm inactive
Cc1ccc(C(=Cc2ccc([N+](=O)[O-])cc2)C(=O)O)cc1	none (no result: XBP1 UPR activ, CHOP UPR activ, CHOP inh)
O=S(=O)(CCN1CCN(C(c2ccccc2)c2ccccc2)CC1)C(F)(F)F	FXN GAA850 act 7.8 | GAA30 FXN cntr 37 | GAA850 confirm 16
O=C(c1cc(Cl)ccc1Cl)N1CCN(c2ccccn2)CC1	none
CCc1nc2ccc(C(=O)NCCCn3ccnc3)cn2c1N(C)CCC(C)C	none (no result: XBP1 UPR activ, CHOP UPR activ, CHOP inh)
CCOc1ccc2nc(N(CCCN(C)C)C(=O)c3ccc4c(c3)CCCC4)sc2c1	none (no result: CHOP inh)

Screening data deposited in PubChem BioAssay by several laboratories.
